Results from ChEMBL document CHEMBL5608194, “Novel neuroprotective 5,6-dihydropyrido[2',1':2,3]imidazo[4,5-c]quinoline derivatives acting through cholinesterase inhibition and CB2 signaling modulation” (Eur J Med Chem, 2024).
Active and inactive are the calls of the source. The calls are words filed in the database; no cut-off is given here.

Assays:
SH-SY5Y [1] = test: Inhibition of MPP+ induced mitochondrial superoxide radical production in human SH-SY5Y cells at 10 uM incubated for 24 hrs by MitoSOX staining based microplate reader assay (reference value: 100%); assay type: functional
How it was run: (§1)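 Neuron-like SH-SY5Y (20 000 cells/well) co-treated with 5 mM MPP+ and compound for 24 h; plates centrifuged, medium replaced by 5 μM MitoSOX in HBSS, 30 min at 37 °C, fluorescence 500/580 nm; MPP+ signal set to 100 %; triplicates on at least four independent days.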

SH-SY5Y [2] = test: Cytotoxicity against human SH-SY5Y cells assessed as cell death at 10 uM incubated for 72 hrs by propidium iodide staining based fluorescence assay; assay type: toxicity
How it was run: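 SH-SY5Y differentiated to neuron-like phenotype with 10 μM all-trans retinoic acid for 48 h, 20 000 cells/well. Compounds from DMSO stocks (DMSO ≤0.5 %) added, then 72 h exposure. Control wells lysed with 1 % Triton X-100 for 1 min, then all wells stained with propidium iodide for fluorescence read-out. Dead-cell proportion expressed relative to Triton X-100-treated control.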

SH-SY5Y [3] = test: Neuroprotective activity against ATRA-differentiated and 3-NPA induced cell death in human SH-SY5Y cells assessed as cell death at 0.1 uM incubated for 48 hrs by propidium iodide staining based fluorescence assay (reference value: 100%); assay type: functional
How it was run: (§2)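 ATRA-differentiated SH-SY5Y co-treated with compound and 20 mM 3-nitropropionic acid for 48 h; cell death by propidium iodide fluorescence, 3-NPA-treated signal set to 100 %.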

SH-SY5Y [4] = test: Neuroprotective activity against ATRA-differentiated and 3-NPA induced cell death in human SH-SY5Y cells assessed as cell death at 1 uM incubated for 48 hrs by propidium iodide staining based fluorescence assay (reference value: 100%); assay type: functional; how it was run: as §2
SH-SY5Y [5] = test: Neuroprotective activity against ATRA-differentiated and 3-NPA induced cell death in human SH-SY5Y cells assessed as cell death at 10 uM incubated for 48 hrs by propidium iodide staining based fluorescence assay (reference value: 100%); assay type: functional; how it was run: as §2
SH-SY5Y [6] = test: Neuroprotective activity against ATRA-differentiated and MPP+ induced cell death in human SH-SY5Y cells assessed as cell death at 0.1 uM incubated for 24 hrs by propidium iodide staining based fluorescence assay (reference value: 100%); assay type: functional
How it was run: (§3)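 ATRA-differentiated SH-SY5Y co-treated with compound and 5 mM MPP+ for 24 h; cell death by propidium iodide fluorescence, MPP+-treated signal set to 100 %.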

SH-SY5Y [7] = test: Neuroprotective activity against ATRA-differentiated and MPP+ induced cell death in human SH-SY5Y cells assessed as cell death at 1 uM incubated for 24 hrs by propidium iodide staining based fluorescence assay (reference value: 100%); assay type: functional; how it was run: as §3
SH-SY5Y [8] = test: Neuroprotective activity against ATRA-differentiated and MPP+ induced cell death in human SH-SY5Y cells assessed as cell death at 10 uM incubated for 24 hrs by propidium iodide staining based fluorescence assay (reference value: 100%); assay type: functional; how it was run: as §3
SH-SY5Y [9] = test: Neuroprotective activity against ATRA-differentiated and MPP+ induced cell death in human SH-SY5Y cells assessed as cell death at 10 uM by LDH release assay (reference value: 100%); assay type: functional
How it was run: (§4)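 ATRA-differentiated SH-SY5Y co-treated with 5 mM MPP+ and compound; cell death by commercial LDH release kit; MPP+ value set to 100 %; triplicates on at least three independent days.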

SH-SY5Y [10] = test: Neuroprotective activity against ATRA-differentiated and MPP+ induced cell death in human SH-SY5Y cells assessed as cell death at 1 uM by LDH release assay (reference value: 100%); assay type: functional; how it was run: as §4
SH-SY5Y [11] = test: Neuroprotective activity against MPP+ induced cell death in human SH-SY5Y cells assessed as cell death at 10 uM by YOPRO-1 staining based assay; assay type: functional
How it was run: (§5)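 Neuron-like SH-SY5Y co-treated with compound and 5 mM MPP+ for 24 h; centrifuged at 500 × g, medium replaced by 1 μM YO-PRO1 in PBS for 15 min at room temperature; fluorescence 488/530 nm; MPP+ signal set to 100 %; triplicates on at least three independent days.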

SH-SY5Y [12] = test: Neuroprotective activity against MPP+ induced cell death in human SH-SY5Y cells assessed as cell death at 1 uM by YOPRO-1 staining based assay; assay type: functional; how it was run: as §5
SH-SY5Y [13] = test: Neuroprotective activity against MPP+ induced cell death in human SH-SY5Y cells assessed as cell death at 1 uM incubated for 24 hrs by Cas-3, 7 staining based assay; assay type: functional
How it was run: (§6)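 Caspase-3/7 activation with Ac-DEVD-AFC substrate after 24 h co-treatment of neuron-like SH-SY5Y with compound and 5 mM MPP+; MPP+ signal set to 100 %; triplicates on at least three independent days.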

SH-SY5Y [14] = test: Neuroprotective activity against MPP+ induced cell death in human SH-SY5Y cells assessed as cell death at 10 uM incubated for 24 hrs by Cas-3, 7 staining based assay; assay type: functional; how it was run: as §6
SH-SY5Y [15] = test: Inhibition of MPP+ induced superoxide radical production in human SH-SY5Y cells at 10 uM incubated for 24 hrs by microplate reader assay (reference value: 100%); assay type: functional
How it was run: (§7)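 Neuron-like SH-SY5Y co-treated with 5 mM MPP+ and compound for 24 h; centrifuged at 500 × g, medium replaced with 10 μM dihydroethidium in PBS for 30 min, fluorescence 500/580 nm; MPP+ signal set to 100 %; triplicates on at least four independent days.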

SH-SY5Y [16] = test: Inhibition of MPP+ induced superoxide radical production in ATRA-differentiated human SH-SY5Y cells at 1 uM incubated for 24 hrs by MitoSOX staining based confocal laser scanning microscopy; assay type: functional, cell-based
How it was run: (§8)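 50 000 cells seeded on chamber slides, ATRA-differentiated, co-treated with 5 mM MPP+ and compound for 24 h, then stained with MitoSOX and imaged by confocal laser-scanning microscopy (63× objective).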

SH-SY5Y [17] = test: Inhibition of MPP+ induced mitochondrial depolarization in human SH-SY5Y cells at 1 uM incubated for 2 hrs by JC10 staining based confocal laser scanning microscopy; assay type: functional
How it was run: (§9)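 ATRA-differentiated SH-SY5Y co-treated with 5 mM MPP+ and compound for 2 h; mitochondrial membrane potential by JC10 ratiometric red/green signal (plate) and confocal imaging of JC10-stained cells (50 000 cells/well slides); DMSO control set to 100 %; triplicates on three independent days.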

Acetylcholinesterase = Acetylcholinesterase (Electrophorus electricus, UniProt O42275); test: Inhibition of electric eel AChE using acetylthiocholine as substrate by Ellman's method
Cholinesterase = Cholinesterase (Equus caballus, UniProt P81908); test: Inhibition of equine serum BChE using butyrylthiocholine as substrate by Ellman's method
How it was run: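 Equine serum BChE (0.2 U/mL final) with 40 μM butyrylthiocholine and 100 μM DTNB, modified Ellman spectrophotometry; compounds from DMSO diluted in water, five inhibitor concentrations; IC50 from regression of v0/vi versus inhibitor concentration; triplicate.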

[18] = Selectivity index, ratio of IC50 for electric eel AChE to IC50 for equine serum BChE
How it was run: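 Ratio of IC50 values from modified Ellman spectrophotometric assays with electric eel AChE and equine serum BChE. Each used enzyme at 0.2 U/mL final, acetylthiocholine or butyrylthiocholine at 40 μM, and DTNB at 100 μM. Inhibitors were dissolved in DMSO, diluted in water, and tested at five concentrations in triplicate. IC50 came from regression of v0/vi against inhibitor concentration.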

SH-SY5Y [19] = test: Neuroprotective activity against MPP+ induced cell death in human SH-SY5Y cells assessed as decrease in PARP1 cleavage at 1 to 10 uM incubated for 24 hrs by immunoblotting analysis; assay type: functional, cell-based; conditions: dose 1-10 µM
SH-SY5Y [20] = test: Inhibition of MPP+ induced superoxide radical production in ATRA-differentiated human SH-SY5Y cells at 10 uM incubated for 24 hrs by MitoSOX staining based confocal laser scanning microscopy; assay type: functional, cell-based; how it was run: as §8
SH-SY5Y [21] = test: Inhibition of MPP+ induced mitochondrial depolarization in human SH-SY5Y cells at 10 uM incubated for 2 hrs by JC10 staining based confocal laser scanning microscopy; assay type: functional; how it was run: as §9
SH-SY5Y [22] = test: Inhibition of MPP+ induced Akt phosphorylation at Ser473 residues in human SH-SY5Y cells at 1 to 10 uM incubated for 24 hrs by Western blotting analysis; assay type: cell-based; conditions: dose 1-10 µM
How it was run: (§10)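 ATRA-differentiated neuron-like SH-SY5Y co-treated with 5 mM MPP+ and compound for 24 h, lysed in RIPA buffer, SDS-PAGE, transfer to nitrocellulose, immunoblot for p-Akt (Ser473) and ERK1/2; HSP90 and β-actin loading controls; ECL chemiluminescence imaged by CCD camera.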

[23] = target: T1, Mitogen-activated protein kinase; ERK1/ERK2 (Homo sapiens) (UniProt P27361+P28482); test: Inhibition of MPP+ induced ERK1/2 phosphorylation in human SH-SY5Y cells at 1 to 10 uM incubated for 24 hrs by Western blotting analysis; assay type: cell-based; conditions: dose 1-10 µM; how it was run: as §10
SH-SY5Y [24] = test: Neuroprotective activity against MPP+ induced cell death in human SH-SY5Y cells at 1 to 10 uM in presence of AM630; assay type: functional, cell-based; conditions: dose 1-10 µM
How it was run: (§11)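 Neuron-like SH-SY5Y co-treated for 24 h with 5 mM MPP+, compound and CB2 inverse agonist AM630 or antagonist SR144528 at 0.1, 1 or 10 μM; CB2 ligands also tested alone and with MPP+; cell death read-out; triplicates on three independent days.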

SH-SY5Y [25] = test: Neuroprotective activity against MPP+ induced cell death in human SH-SY5Y cells at 1 to 10 uM in presence of SR144528; assay type: functional, cell-based; conditions: dose 1-10 µM; how it was run: as §11
[26] = target: Cannabinoid receptor 2 (Homo sapiens) (UniProt P34972); test: Activation of CB2 (unknown origin) expressed in CHO cells at 1 to 10 uM; assay type: cell-based; conditions: dose 1-10 µM
How it was run: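 cAMP quantified in CB2-transfected CHO cells after treatment; compound tested at 1 and 10 μM to detect direct receptor activation (commercial LeadHunter service).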

SH-SY5Y [27] = test: Inhibition of MPP+ induced mitochondrial depolarization in human SH-SY5Y cells at 0.1 to 1 uM incubated for 2 hrs by JC10 staining based confocal laser scanning microscopy; assay type: functional, cell-based; conditions: dose 0.1-1 µM; how it was run: as §9
[28] = target: T1, Mitogen-activated protein kinase; ERK1/ERK2 (Homo sapiens); test: Inhibition of MPP+ induced ERK1/2 phosphorylation in human SH-SY5Y cells at 10 uM incubated for 24 hrs by Western blotting analysis; assay type: cell-based; how it was run: as §10
SH-SY5Y [29] = test: Inhibition of MPP+ induced mitochondrial superoxide radical production in human SH-SY5Y cells at 1 uM incubated for 24 hrs by MitoSOX staining based microplate reader assay (reference value: 100%); assay type: functional; how it was run: as §1
SH-SY5Y [30] = test: Inhibition of MPP+ induced superoxide radical production in human SH-SY5Y cells at 1 uM incubated for 24 hrs by microplate reader assay (reference value: 100%); assay type: functional; how it was run: as §7

Cholinesterase, sequence (P81908 whole entry): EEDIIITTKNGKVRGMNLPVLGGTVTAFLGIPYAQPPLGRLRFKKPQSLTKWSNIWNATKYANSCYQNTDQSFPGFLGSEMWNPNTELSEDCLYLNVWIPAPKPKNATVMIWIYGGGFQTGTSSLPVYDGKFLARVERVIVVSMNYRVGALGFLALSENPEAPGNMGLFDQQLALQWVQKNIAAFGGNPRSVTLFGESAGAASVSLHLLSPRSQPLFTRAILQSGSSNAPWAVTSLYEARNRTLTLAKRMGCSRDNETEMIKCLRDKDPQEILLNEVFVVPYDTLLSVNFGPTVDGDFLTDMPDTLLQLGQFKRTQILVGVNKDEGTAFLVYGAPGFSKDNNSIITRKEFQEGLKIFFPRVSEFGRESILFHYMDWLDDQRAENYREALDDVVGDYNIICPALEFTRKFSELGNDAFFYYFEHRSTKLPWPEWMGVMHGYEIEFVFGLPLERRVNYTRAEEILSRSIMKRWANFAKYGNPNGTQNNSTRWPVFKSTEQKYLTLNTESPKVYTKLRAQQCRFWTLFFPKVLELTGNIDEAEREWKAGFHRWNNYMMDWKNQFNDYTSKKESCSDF
Acetylcholinesterase, sequence (O42275 whole entry): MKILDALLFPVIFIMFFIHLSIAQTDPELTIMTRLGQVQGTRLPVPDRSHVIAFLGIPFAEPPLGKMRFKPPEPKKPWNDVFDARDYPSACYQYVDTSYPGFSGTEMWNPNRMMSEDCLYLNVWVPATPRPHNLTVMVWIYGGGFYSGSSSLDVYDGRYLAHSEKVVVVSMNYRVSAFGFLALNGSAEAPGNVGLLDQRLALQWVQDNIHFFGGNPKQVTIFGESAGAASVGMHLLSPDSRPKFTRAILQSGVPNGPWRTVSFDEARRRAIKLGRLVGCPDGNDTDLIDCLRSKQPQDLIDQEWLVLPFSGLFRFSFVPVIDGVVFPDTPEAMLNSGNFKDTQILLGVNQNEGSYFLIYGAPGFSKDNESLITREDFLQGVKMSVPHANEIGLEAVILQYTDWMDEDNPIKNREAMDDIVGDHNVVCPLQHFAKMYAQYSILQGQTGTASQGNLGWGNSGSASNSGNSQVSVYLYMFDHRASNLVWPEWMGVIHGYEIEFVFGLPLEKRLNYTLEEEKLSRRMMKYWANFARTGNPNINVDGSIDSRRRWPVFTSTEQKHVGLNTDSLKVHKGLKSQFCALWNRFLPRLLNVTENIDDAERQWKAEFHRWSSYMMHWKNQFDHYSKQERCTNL
T1 sequence (P27361 whole entry, looked up): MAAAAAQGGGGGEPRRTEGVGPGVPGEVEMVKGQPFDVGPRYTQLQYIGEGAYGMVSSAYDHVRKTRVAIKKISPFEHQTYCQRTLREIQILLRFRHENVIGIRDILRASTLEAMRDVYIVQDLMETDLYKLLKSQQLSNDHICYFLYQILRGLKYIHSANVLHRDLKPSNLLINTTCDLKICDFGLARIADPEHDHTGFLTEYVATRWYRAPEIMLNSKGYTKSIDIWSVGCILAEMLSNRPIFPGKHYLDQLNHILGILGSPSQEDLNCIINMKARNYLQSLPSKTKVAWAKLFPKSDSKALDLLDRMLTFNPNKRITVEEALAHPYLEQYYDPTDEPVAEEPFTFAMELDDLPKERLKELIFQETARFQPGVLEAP
T1 sequence (P28482 whole entry, looked up): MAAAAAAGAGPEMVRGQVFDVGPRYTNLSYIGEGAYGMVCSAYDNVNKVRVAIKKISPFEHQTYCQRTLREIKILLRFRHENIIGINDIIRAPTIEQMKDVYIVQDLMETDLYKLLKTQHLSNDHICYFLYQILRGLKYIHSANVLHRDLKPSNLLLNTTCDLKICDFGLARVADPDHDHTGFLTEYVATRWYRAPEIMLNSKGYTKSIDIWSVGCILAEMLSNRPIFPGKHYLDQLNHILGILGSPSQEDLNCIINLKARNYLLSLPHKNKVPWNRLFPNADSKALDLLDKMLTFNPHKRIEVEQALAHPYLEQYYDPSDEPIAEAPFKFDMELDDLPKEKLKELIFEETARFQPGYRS
Cannabinoid receptor 2 (Homo sapiens), sequence (P34972 whole entry): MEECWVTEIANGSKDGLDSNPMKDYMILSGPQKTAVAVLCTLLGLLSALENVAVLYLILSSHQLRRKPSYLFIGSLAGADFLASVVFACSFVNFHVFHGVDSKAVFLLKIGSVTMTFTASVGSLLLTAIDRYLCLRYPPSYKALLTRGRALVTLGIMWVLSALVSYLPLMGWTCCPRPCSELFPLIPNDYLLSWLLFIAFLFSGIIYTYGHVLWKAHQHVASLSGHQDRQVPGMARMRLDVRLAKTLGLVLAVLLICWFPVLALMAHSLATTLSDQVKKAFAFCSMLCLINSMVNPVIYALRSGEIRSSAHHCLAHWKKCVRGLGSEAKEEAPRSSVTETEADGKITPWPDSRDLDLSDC

SMILES	inhibition at 10 µM (SH-SY5Y [1]) [%]	Activity (SH-SY5Y [2]) [%]	Activity (SH-SY5Y [3]) [%]	Activity (SH-SY5Y [4]) [%]	Activity (SH-SY5Y [5]) [%]	Activity (SH-SY5Y [6]) [%]	Activity (SH-SY5Y [7]) [%]	Activity (SH-SY5Y [8]) [%]	Activity (SH-SY5Y [9]) [%]	Activity (SH-SY5Y [10])	Activity (SH-SY5Y [11]) [%]	Activity (SH-SY5Y [12]) [%]	Activity (SH-SY5Y [13]) [%]	Activity (SH-SY5Y [14]) [%]	inhibition at 10 µM (SH-SY5Y [15]) [%]	inhibition at 1 µM (SH-SY5Y [17]) [%]	IC50 (Acetylcholinesterase) [µM]	IC50 (Cholinesterase) [µM]	Ratio IC50 [18]	Activity (SH-SY5Y [19])	also measured
Brc1ccc2nc3c(n2c1)C1(CCCC1)Nc1ccccc1-3	41.3	12.2	78.4	63.9	59.7	66.4	31.8	27.5	51.9	58.5%	43.5	47.3	49.4	72.6	52.2	78.5	27	10.7	2.51	–	inhibition (SH-SY5Y [16]): Active
CC1(C)Nc2ccccc2-c2nc3ccccn3c21	41.3	14.6	98.7	83.1	57.8	96.7	39.7	26.2	50.2	Active	37.9	58.8	64.2	48.8	44.4	–	47.9	28.5	1.68	Active	inhibition (SH-SY5Y [20]): Active; inhibition at 10 µM (SH-SY5Y [21]): 66.8%; inhibition (SH-SY5Y [22]): Active; inhibition [23]: Active; Activity (SH-SY5Y [24]): inactive; Activity (SH-SY5Y [25]): inactive; Activity [26]: inactive
O=c1c2ccccc2[se]n1-c1ccccc1 [EBSELEN]	63.3	18.3	118.7	112	132.9	99.5	80	27.5	59.2	–	53.4	–	–	–	57.1	–	12.7	12.1	1.05	Active	inhibition (SH-SY5Y [27]): inactive; inhibition (SH-SY5Y [22]): inactive; inhibition [28]: inactive
c1ccc2c(c1)NC1(CCCCC1)c1c-2nc2ccccn12	–	12.2	78.5	64	65.8	57	37.3	52.7	–	65.1%	–	58.7	59.1	–	–	70.6	34	19.8	1.72	–	inhibition at 1 µM (SH-SY5Y [29]): 61.7%; inhibition at 1 µM (SH-SY5Y [30]): 59.9%
